Screening results from PubChem.
T cruzi repl: blocks replication of Trypanosoma cruzi; AID 1885; 300,000 tested, 1.4% active; inhibition, % (no concentration beside the values); T. cruzi beta-gal in NIH3T3, luminescence, 90 h;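 active = mean inhibition across valid replicates above about 55%, limit read from the data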;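 note: signal also drops with host cell toxicity which is not excluded here; higher percent means less beta-gal luminescence so fewer parasites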
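System: mouse NIH/3T3 fibroblasts infected with β-gal-expressing T. cruzi Tulahuen C4 / Input: NIH/3T3 cells, 5,000 per well / Buffer or medium: Low-serum DMEM with 2% FBS / Probe or stimulus: 5000 reporter trypomastigotes per well / Schedule: ≥90 h infection period, 3 h prior cell attachment / Measured by: GalScreen luminescence, 60 min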
MEKK3 PB1 HTS: modulators (inhibitors or enhancers) of MEK5 binding to human MEKK3 PB1 domain; bead-based flow cytometry, Alexa488-MEK5 binding to MEKK3; actives lie on both sides; 0 = blocked by unlabeled MEK5, 100 = vehicle; binding response (% of control), % at 10 µM; 290,000 tested, 1.4% active; AID 1529;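 active = binding response more than 3 SD above or below the average of its plate-row segment, actives on both sides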;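 note: Alexa488 bead fluorescence after subtracting the streptavidin-only scavenger bead signal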
Target sequence (Q99759 whole entry, looked up, the tested form may be a part): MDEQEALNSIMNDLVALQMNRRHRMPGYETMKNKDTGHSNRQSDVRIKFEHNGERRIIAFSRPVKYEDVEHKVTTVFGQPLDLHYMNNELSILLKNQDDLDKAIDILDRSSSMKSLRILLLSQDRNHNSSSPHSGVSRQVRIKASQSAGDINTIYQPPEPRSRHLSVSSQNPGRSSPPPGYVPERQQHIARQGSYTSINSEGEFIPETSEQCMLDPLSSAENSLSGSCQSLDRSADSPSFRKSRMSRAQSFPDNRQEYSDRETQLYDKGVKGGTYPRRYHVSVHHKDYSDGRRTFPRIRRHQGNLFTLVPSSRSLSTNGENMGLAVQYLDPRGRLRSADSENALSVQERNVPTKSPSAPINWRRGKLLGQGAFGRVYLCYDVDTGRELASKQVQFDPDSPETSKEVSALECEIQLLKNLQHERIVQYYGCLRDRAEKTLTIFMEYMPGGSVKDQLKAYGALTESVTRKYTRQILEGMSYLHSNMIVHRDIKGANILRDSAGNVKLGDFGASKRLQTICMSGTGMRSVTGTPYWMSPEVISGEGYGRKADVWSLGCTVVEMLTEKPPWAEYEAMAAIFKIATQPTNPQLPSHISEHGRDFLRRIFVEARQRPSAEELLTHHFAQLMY
MEKK2wt PB1 HTS: raises or lowers MEK5 binding to wildtype human MEKK2 PB1 domain. Q9Y2U5. bead flow cytometry, Alexa488-MEK5 binding to MEKK2 WT; actives lie on both sides. binding response (% of control), % at 10 µM. 290,000 tested, 1.1% active; in the data active = binding response below about 67% or above about 130%
MEKK2mut PB1 HTS: signal of MEK5 binding to mutant human MEKK2 PB1 domain. bead flow cytometry, Alexa488-MEK5 binding to MEKK2 mutant. percent response, % at 10 µM. 290,000 tested, 0.35% active. AID 1530; in the data active = percent response above about 24%, passing the limit was not always enough
DNA FID counter: displaces DNA intercalator in HCV helicase counter-screen; DNA fluorescent intercalator displacement, fluorescence; inhibition, % at 7.9 µM; 290,000 tested, 0.17% active; in the data active = inhibition above about 37%;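 note: higher means more ethidium bromide displaced from hairpin DNA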
NS3 helicase inh: HCV NS3 helicase inhibition. NS3 helicase DNA unwinding, Cy5 molecular beacon fluorescence. inhibition, % at 10.9 µM. 290,000 tested, 0.56% active;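 active = inhibition above the mean of all tested compounds plus 3 SD, set per campaign, cut at about 35% in these data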
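Assay system – hepatitis C virus NS3 helicase domain fragment enzyme · Buffer or medium – MOPS pH 6.5, MgCl2, DTT, Tween20, BSA · Reagent – Cy5/quencher beacon DNA duplex and ATP to start · Compound – single 10.9 µM dose · Timing – 1 h at 25 °C · Technique – Cy5 beacon fluorescence read at start and 1 h · Measure – % inhibition of unwinding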
MEKK2wt confirm: raises or lowers MEK5 binding to wildtype human MEKK2, retest; shares compounds with MEKK3 PB1 HTS; bead flow cytometry, Alexa488-MEK5 binding to MEKK2 WT; actives lie on both sides; binding response (% of control), % at 10 µM; 5,900 tested, 2.4% active; AID 1892; in the data active = binding response below about 16% or above about 210%; inactive = in between
MEKK2mut-MEK5: signal of MEK5 binding to mutant human MEKK2, retest; shares compounds with MEKK3 PB1 HTS; bead flow cytometry, Alexa488-MEK5 binding to MEKK2 mutant; percent response, % at 10 µM; 5,900 tested, 2% active; AID 1893; in the data active = percent response mostly above about 71%, no sharp cut-off; inactive = mostly below about 38%;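 note: higher means compound restores mutant binding toward wildtype level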
MEKK3 confirm: MEKK3-MEK5 PB1 inhibition, single concentration confirmation. shares compounds with MEKK3 PB1 HTS. bead flow cytometry, Alexa488-MEK5 binding to MEKK3; stronger effect = lower value. binding response (% of control), % at 10 µM. 5,900 tested, 1.8% active;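 active = binding response below 72% of control, or above a set upper limit, though filed actives all read lower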
Large screens that a line does not name were inactive (follow-up assays come after a bar, where shown); [ ] = dose if it differs, or a comment. Compounds with a hit are over-represented: about 4.1% of the library has one in this group of screens.

C=CCn1cnc2c(nnn2-c2ccc(C)c(C)c2)c1=O	MEKK3 PB1 HTS 2.0[inhibitor], MEKK2wt PB1 HTS 1.0[inhibitor] | MEKK2wt confirm inactive | MEKK2mut-MEK5 inactive | MEKK3 confirm inactive
COc1nc(N/N=C/c2ccc(-c3ccccc3[N+](=O)[O-])o2)nc(N2CCOCC2)n1	none
CN(C)c1ccc(/C=C(/C(=O)c2ccc(Cl)cc2Cl)n2cncn2)cc1	none
O=C(c1cc(COc2c(F)cccc2F)on1)N1C[C@H]2CC[C@H]1C2	MEKK3 PB1 HTS 49[inhibitor] | MEKK2wt confirm inactive | MEKK2mut-MEK5 inactive | MEKK3 confirm 39
C#CCOCCOCCOCCNc1nc(N2CCN(C(=O)[C@H]([C@@H](C)CC)n3cc([C@@H](N)CC(C)C)nn3)CC2)nc(N2CCN(C(=O)[C@H](Cc3ccc(O)cc3)n3cc([C@@H](N)CC(C)C)nn3)CC2)n1	MEKK2wt PB1 HTS 150 | MEKK2wt confirm inactive | MEKK2mut-MEK5 inactive | MEKK3 confirm inactive
CCOC(=O)Cc1csc(NC(=O)c2cccc(OC)c2)n1	none
Cc1ccc(OC(=O)c2cccnc2)cc1	MEKK3 PB1 HTS 57[inhibitor], MEKK2wt PB1 HTS 56[inhibitor] | MEKK2wt confirm inactive | MEKK2mut-MEK5 inactive | MEKK3 confirm inactive
C#CCOCCOCCOCCNc1nc(N2CCN(C(=O)[C@H](CCC(=O)O)n3cc(C(N)CC(C)C)nn3)CC2)nc(N2CCN(C(=O)[C@H](Cc3ccc(O)cc3)n3cc(C(N)[C@H](C)CC)nn3)CC2)n1 (stereo partly drawn)	none
CC(N=c1ccccn1C(=O)Nc1ccc(F)cc1)c1ccco1 (stereo not drawn)	MEKK3 PB1 HTS 0.0[inhibitor], MEKK2wt PB1 HTS -4.0[inhibitor] | MEKK2wt confirm inactive | MEKK2mut-MEK5 inactive | MEKK3 confirm inactive
CN1CCN(S(=O)(=O)c2cccc(C(=O)Nc3nc(-c4ccccc4)cs3)c2)CC1	none (no result: MEKK3 PB1 HTS, MEKK2wt PB1 HTS, MEKK2mut PB1 HTS)
CCOC(=O)c1c(NC(=O)CSc2cccc[n+]2[O-])sc(C(=O)Nc2ccccc2)c1C	none
CN(Cc1ccccc1)S(=O)(=O)c1ccc2c(c1)n(C)c(=O)n2C	MEKK3 PB1 HTS 2.0[inhibitor], MEKK2wt PB1 HTS 1.0[inhibitor] | MEKK2wt confirm inactive | MEKK2mut-MEK5 inactive | MEKK3 confirm inactive
COc1ccc(CNC(=O)CCSCc2ccccc2Cl)c(OC)c1	none
O=C(CSc1nnc(Cn2cnc3ccccc32)o1)Nc1cccc2ccccc12	MEKK3 PB1 HTS 13[inhibitor], MEKK2wt PB1 HTS 19[inhibitor] | MEKK2wt confirm inactive | MEKK2mut-MEK5 inactive | MEKK3 confirm inactive
COc1ccccc1NC(=O)CSc1nc2n[nH]c(C)c2c(=N)n1-c1ccccc1Cl	MEKK2wt PB1 HTS 140 | MEKK2wt confirm inactive | MEKK2mut-MEK5 inactive | MEKK3 confirm inactive
CC(C)c1cc(C(=O)Nc2cc(Cl)ccc2O)no1	MEKK3 PB1 HTS 8.0[inhibitor], MEKK2wt PB1 HTS 13[inhibitor] | MEKK2wt confirm inactive | MEKK2mut-MEK5 inactive | MEKK3 confirm inactive
O=C(NCC1CCCN(Cc2cccc(F)c2)C1)c1cccc2ccccc12 (stereo not drawn)	none
CN1CCN(NC(=O)c2ccc(S(=O)(=O)N3CC4(C)CC3CC(C)(C)C4)cc2)CC1 (stereo not drawn)	none
O=C(NC(=S)NNC(=O)c1cnccn1)c1ccc(Cl)cc1	MEKK3 PB1 HTS 2.0[inhibitor], MEKK2wt PB1 HTS -10[inhibitor] | MEKK2wt confirm inactive | MEKK2mut-MEK5 inactive | MEKK3 confirm inactive
Oc1ccc(-n2cnnn2)cc1	MEKK3 PB1 HTS 71[inhibitor] | MEKK2wt confirm inactive | MEKK2mut-MEK5 inactive | MEKK3 confirm inactive
COc1cc(OC)nc(Oc2cc(C=O)ccc2OC)n1	none
O=C(CN1C(=O)CC(c2ccco2)Sc2ccccc21)NC1CCCCC1 (stereo not drawn)	none
c1ccc(-n2nnc3c(N4CCOCC4)ncnc32)cc1	MEKK3 PB1 HTS 74[inhibitor] | MEKK2wt confirm inactive | MEKK2mut-MEK5 inactive | MEKK3 confirm inactive
Cc1ccc(Nc2nc(NCC3CCCO3)nc(N)c2[N+](=O)[O-])cc1C (stereo not drawn)	MEKK3 PB1 HTS 74.0[inhibitor] | MEKK2wt confirm inactive | MEKK2mut-MEK5 inactive | MEKK3 confirm inactive
CNC[C@H](CC1CCCCC1)NC[C@H](CO)NCCc1cccc(C(F)(F)F)c1	MEKK2wt PB1 HTS 152.0 | MEKK2wt confirm inactive | MEKK2mut-MEK5 inactive | MEKK3 confirm inactive
CCOc1ccc(C2/C(=C(\O)c3ccc(OC)c(OC)c3)C(=O)C(=O)N2c2cc(C)on2)cc1OC (stereo not drawn)	none
Cc1ccc(/C=C/C(=O)NC2=NCCS2)cc1	MEKK2wt PB1 HTS 144.0 | MEKK2wt confirm inactive | MEKK2mut-MEK5 inactive | MEKK3 confirm inactive
COc1ccc(CCN(C)C(=O)c2cc(S(=O)(=O)N3CCCCC3)ccc2Cl)cc1OC	none (no result: MEKK3 PB1 HTS, MEKK2wt PB1 HTS, MEKK2mut PB1 HTS, DNA FID counter, NS3 helicase inh)
CN(C)CCc1cc2c(c3c1ccc1ccccc13)OCO2	MEKK2wt PB1 HTS 174, DNA FID counter 43 | MEKK2wt confirm inactive | MEKK2mut-MEK5 inactive | MEKK3 confirm inactive
CN1CCN(NC(=O)c2cc(-c3ccc(Cl)s3)nc3ccccc23)CC1	none
Cc1ccc(C)c(NC(=S)NCCN(C2CCCCC2)C2CCCC2)c1	none
NC(N)=N/N=C/c1ccc2cccc(OCc3ccccc3)c2n1	T cruzi repl 56.5, MEKK2wt PB1 HTS 148.0 | MEKK2wt confirm 2.0[inhibitor] | MEKK2mut-MEK5 inactive | MEKK3 confirm 2.0
O=C1CC(NS(=O)(=O)c2cccnc2)CN1c1ccc(Cl)cc1 (stereo not drawn)	none (no result: MEKK3 PB1 HTS, MEKK2wt PB1 HTS, MEKK2mut PB1 HTS, DNA FID counter, NS3 helicase inh)
CCN(CC)S(=O)(=O)c1cc(NC(=O)CNc2cccc(S(=O)(=O)N3CCCC3)c2)ccc1C	none (no result: MEKK3 PB1 HTS, MEKK2wt PB1 HTS, MEKK2mut PB1 HTS, DNA FID counter, NS3 helicase inh)
OC(COc1ccccc1Cl)CN1CCN(CC(O)COc2ccccc2Cl)CC1 (stereo not drawn)	MEKK2wt PB1 HTS 150.0, MEKK2mut PB1 HTS 35.0 | MEKK2wt confirm inactive | MEKK2mut-MEK5 inactive | MEKK3 confirm inactive
Cc1cc(C)c2nc(NCCCNC(=S)NCCCN(C)C)c(C#N)cc2c1	MEKK2wt PB1 HTS 164 | MEKK2wt confirm inactive | MEKK2mut-MEK5 inactive | MEKK3 confirm inactive
CSc1ccc(C2Nc3cccc4cccc(c34)N2)cc1	none
Cc1c(C(=O)Nc2ccc(Oc3ccccc3)cc2)sc2nc3n(c(=O)c12)CCC3	MEKK3 PB1 HTS 77[inhibitor] | MEKK2wt confirm inactive | MEKK2mut-MEK5 inactive | MEKK3 confirm inactive
